Measured values taken from PMC3549054 (Biochemistry, 2012).
pKd: −log10 of the molar value. “Also recorded” adds a separate entry of the source. Like-named read-outs stand apart in the source and are kept apart here.

Experiments:
rGAPDH [1] = molecular target: T1, rGAPDH (Oryctolagus cuniculus, UniProt P46406); assay: Kinetics of heme transfer from GAPDH to apo-myoglobin, koff; format: binding, rabbit; settings: for Kd: Wild type rGAPDH
rGAPDH [2] = molecular target: T1, rGAPDH; assay: Binding of pre-reduced heme to rGAPDH; set-up: species or system rabbit; settings: after 10 min
rGAPDH [3] = molecular target: T1, rGAPDH; assay: Spectrophotometric titration of GAPDH with hemin; format: binding, rabbit
rGAPDH [4] = molecular target: T1, rGAPDH; assay: Stopped-flow kinetics of heme binding to GAPDH, kon; set-up: species or system rabbit; settings: ferric heme, 10 °C
Summary of the method: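 N-terminally His6-tagged rabbit GAPDH, expressed in E. coli BL21(DE3) and Ni-NTA purified. Freshly prepared hemin (5 µM) was mixed by stopped-flow at 10 °C with rGAPDH at 10–80 µM in 100 mM EPPS pH 7.6, 150 mM NaCl and 10% glycerol. Traces were collected on a diode array detector, and kobs was obtained from single-exponential fits.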

rabbit GAPDH = rabbit GAPDH (Oryctolagus cuniculus, UniProt P46406); assay: UV-visible binding of protoporphyrin IX analogs to rabbit GAPDH
rGAPDH [5] = molecular target: T1, rGAPDH; assay: GAPDH dehydrogenase activity assay; format: biochemical, rabbit; settings: data not shown
Summary of the method: (§1)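 NADH formation was followed at 340 nm (ε340 = 6.22 mM−1cm−1) in 40 mM triethanolamine, 50 mM Na2HPO4, 0.2 mM EDTA, pH 8.9, with 2 mM NAD and 2 mM D-glyceraldehyde 3-phosphate. Reactions were started with ~1 µg enzyme. The rabbit enzyme was N-His6, Ni-NTA purified; the human enzyme was a GST fusion cleaved with thrombin. Both were expressed in E. coli.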

hGAPDH = hGAPDH (Homo sapiens, UniProt P04406); assay: GAPDH dehydrogenase activity assay; format: biochemical; settings: data not shown
Summary of the method: as §1

[6] = molecular target: Nuclear hormone receptor, Rev-erb β; settings: read-out: Kd (direct), ref [14], cited from earlier work
Sperm whale Mb = settings: ref [56]; cited from earlier work
[7] = molecular target: HRI (heme regulated inhibitor), eIF2α; settings: ref [60], cited from earlier work
BSA = settings: cited from earlier work
Apo-DHR51-LBD = settings: read-out: Kd (direct); ref [81]; cited from earlier work
CcmE = settings: ref [82], cited from earlier work
HasAp = settings: ref [34], cited from earlier work
HtsA = settings: ref [83], cited from earlier work
Shp = settings: ref [84], cited from earlier work
HTP (PhuT) = settings: ref [21], cited from earlier work
PhuS = settings: ref [57]; cited from earlier work
pa-HO = settings: ref [57], cited from earlier work
Rv0203 = settings: ref [85], cited from earlier work
nitrobindin = settings: ref [68]; cited from earlier work
Ferric rGAPDH-heme = Ferric rGAPDH-heme (Oryctolagus cuniculus, UniProt P46406); format: binding, rabbit
rGAPDH [8] = molecular target: T1, rGAPDH; assay: Ethoxylation of His residues with DEPC, then heme binding by UV-vis; format: biochemical, rabbit; settings: 15 mM DEPC, 2 h on ice
Summary of the method: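 Recombinant rabbit GAPDH (N-His6, E. coli BL21(DE3), Ni-NTA purified), 100 µM apo or preformed with 20 µM heme, treated with 15 mM DEPC on ice in 40 mM EPPS pH 7.6, 150 mM NaCl, 10% glycerol. Excess DEPC removed by three buffer exchanges on 10 kDa spin columns. Protein diluted to ~40 µM; UV-vis spectra taken before and after adding 8 µM fresh hemin.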

[9] = molecular target: Fe(II)-GAPDH (ferrous rGAPDH-heme) (Oryctolagus cuniculus, UniProt P46406); assay: Stopped-flow kinetics of CO binding to Fe; set-up: species or system rabbit
CBS = settings: ref [44]; cited from earlier work
[10] = Redox potentiometry of rGAPDH-heme; format: physicochemical; settings: titration of ferric complex with dithionite
[11] = pH 7.4 (Tris, 100 mM, 10% glycerol), room temperature
[12] = CO-saturated buffer (1 mM final concentration), 10 °C
[13] = fit of Equation 2 to fast phase

T1 sequence (P46406 2-333 limits assumed): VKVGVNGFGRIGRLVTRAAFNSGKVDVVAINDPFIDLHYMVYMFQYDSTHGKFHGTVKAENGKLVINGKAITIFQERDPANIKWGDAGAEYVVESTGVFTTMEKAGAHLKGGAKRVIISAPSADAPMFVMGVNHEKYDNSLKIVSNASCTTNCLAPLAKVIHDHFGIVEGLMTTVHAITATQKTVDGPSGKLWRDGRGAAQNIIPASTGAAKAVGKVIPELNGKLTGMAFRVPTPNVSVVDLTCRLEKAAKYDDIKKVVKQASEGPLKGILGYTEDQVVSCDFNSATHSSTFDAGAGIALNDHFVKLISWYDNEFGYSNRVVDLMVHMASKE
Chain of Ferric rGAPDH-heme (P46406 2-333): as the sequence (P46406 2-333 limits assumed) above
Chain of Fe(II)-GAPDH (ferrous rGAPDH-heme) (P46406 2-333): as the sequence (P46406 2-333 limits assumed) above
Chain of rabbit GAPDH (P46406 2-333 limits assumed): as above
Chain of hGAPDH (P04406 2-335 limits assumed): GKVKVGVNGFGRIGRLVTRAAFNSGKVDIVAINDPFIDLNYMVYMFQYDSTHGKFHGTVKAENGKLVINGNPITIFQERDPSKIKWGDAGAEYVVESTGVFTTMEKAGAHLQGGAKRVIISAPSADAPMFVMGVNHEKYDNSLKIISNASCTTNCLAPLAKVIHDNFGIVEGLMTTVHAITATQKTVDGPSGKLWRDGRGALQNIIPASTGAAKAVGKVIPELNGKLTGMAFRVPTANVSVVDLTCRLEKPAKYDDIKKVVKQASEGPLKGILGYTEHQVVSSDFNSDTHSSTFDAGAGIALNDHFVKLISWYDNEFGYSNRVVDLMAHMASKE

C=CC1=C(C)c2cc3[n-]c(cc4[n-]c(cc5nc(cc1n2)C(C)=C5C=C)c(C)c4CCC(=O)O)c(CCC(=O)O)c3C.[Fe+2] [ferrous heme]
koff of ferrous (reduced) heme (rGAPDH [1]; ferrous heme, 25 °C, anaerobic, single exponential): 0.0042 s⁻¹ | fraction of total available reduced heme forming a complex with rGAPDH (rGAPDH [2]): 18%

C=CC1=C(C)c2cc3[n-]c(cc4[n-]c(cc5nc(cc1n2)C(C)=C5C=C)c(C)c4CCC(=O)O)c(CCC(=O)O)c3C.[Cl-].[Fe+3] [hemin, Fe(III)-protoporphyrin IX]
pKd (rGAPDH [3]; read-out: Kd (direct), Wild type rGAPDH): 7.62 | pKd (rGAPDH [3]; read-out: dissociation constant (Kd), direct titration, 10 µM rGAPDH, hemin 0–35 µM, 100 mM Tris pH 7.4, 10% glycerol): 7.62 | kon (rGAPDH [4]): 17800 M⁻¹ s⁻¹ | koff1 (fast phase) (rGAPDH [1]; ferric heme, 10 °C, bi-exponential fit): 0.007 s⁻¹ | Kd (rGAPDH [1]; read-out: Kd (koff/kon) (M), from fast koff): 3.9e-07 M | Kd (rGAPDH [1]; read-out: Kd (koff/kon) (M), from slow koff): 1.9e-08 M | pKd (rGAPDH [1]; read-out: approximate affinities from koff/kon, ferric heme, 10 °C): 6.41 to 7.72 | Binding to GAPDH (Comments) (rabbit GAPDH; [11]): LS, red-shift | effect of heme binding on dehydrogenase activity (rGAPDH [5]): does not affect | effect of heme binding on dehydrogenase activity (hGAPDH): does not affect | pKd ([6]; Rev-erb β (oxidized)): 6.93 | pKd ([6]; Rev-erb β (reduced)): 7.64 | koff (Sperm whale Mb): 8.4e-07 s⁻¹ | kon (Sperm whale Mb): 7.6e+07 M⁻¹ s⁻¹ | pKd ([7]; read-out: Kd (koff/kon)): 9.85 | koff [7]: 0.0015 s⁻¹ | kon [7]: 1.1e+07 M⁻¹ s⁻¹ | heme dissociation rate (BSA; BSA-heme, ref [65]): 10^−2 s^−1 | pKd (BSA; read-out: Kd (koff/kon), ref [56]): 9.66 | koff (BSA; ref [56]): 0.011 s⁻¹ | kon (BSA; ref [56]): 5e+07 M⁻¹ s⁻¹ | pKd (Apo-DHR51-LBD): 6.37 | Kd (CcmE; read-out: Kd (direct) (M), high affinity): 2e-07 M | Kd (CcmE; read-out: Kd (direct) (M), low affinity): 1e-05 M | pKd (HasAp; read-out: Kd (koff/kon)): 4.46 | kon (HasAp): 1.6e+07 M⁻¹ s⁻¹ | pKd (HtsA; read-out: Kd (koff/kon)): 5.10 | kon (HtsA): 8e+07 M⁻¹ s⁻¹ | pKd (Shp; read-out: Kd (koff/kon)): 4.66 | kon (Shp): 1.6e+06 M⁻¹ s⁻¹ | pKd (HTP (PhuT); read-out: Kd (direct)): 2.92 | koff (HTP (PhuT)): 0.00038 s⁻¹ | koff (PhuS): 0.036 s⁻¹ | kon (PhuS): 180000 M⁻¹ s⁻¹ | pKd (pa-HO; read-out: Kd (koff/kon)): 6.22 | koff (pa-HO): 0.066 s⁻¹ | kon (pa-HO): 110000 M⁻¹ s⁻¹ | pKd (Rv0203; read-out: Kd (koff/kon)): 9.21 | koff (Rv0203): 0.082 s⁻¹ | kon (Rv0203): 1.3e+08 M⁻¹ s⁻¹ | heme loss rate (nitrobindin): 3.6e-05 s⁻¹

N#C[S-].[Na+] [thiocyanate]
binding to ferric rGAPDH-heme (spectral shift) (Ferric rGAPDH-heme): did not bind

Fe(III)-mesoporph IX
Binding to GAPDH (Comments) (rabbit GAPDH; pH 7.4): LS, red-shift

[N-]=[N+]=[N-] [azide]
binding to ferric rGAPDH-heme / displacement of distal ligand (as summarised) (Ferric rGAPDH-heme): unable to bind; also recorded: not displaced

CCOC(=O)OC(=O)OCC [DEPC, diethylpyrocarbonate]
effect of DEPC on preformed rGAPDH-heme spectral properties (rGAPDH [8]): did not alter; also recorded: had no effect; also recorded: does not alter | effect of DEPC treatment of heme-free rGAPDH on heme binding (rGAPDH [8]): abolished the protein’s ability to bind heme; also recorded: hampered heme binding completely; also recorded: unable to bind heme

[C-]#[O+] [CO, carbon monoxide]
kobs, 6-coord, 420 nm [9]: 1.2 s⁻¹ | kobs1 (fast phase) of CO binding [9, 12]: 1.5 s⁻¹ | kobs2 (slow phase) of CO binding [9, 12]: 0.068 s⁻¹ | rate of distal ligand displacement by CO ([9]; [CO]>0.2 mM): 1.75 s⁻¹ | axial ligand dissociation rate constant k−Y [9, 13]: ~ 2 s^−1 | ligand rebinding rate ratio kY/k'CO [9, 13]: ~ 0.1 mM | kobs 5-coord, 410 nm ([9]; saturating [CO], [rGAPDHtetramer]/[heme] < 1:1): 4.3 s⁻¹ | rebinding rate ratio for displacement of Cys^52 by CO (CBS): 106 µM

Fe(III)-2,4-diacetyldeuteroporph IX
Binding to GAPDH (Comments) (rabbit GAPDH; pH 7.4): LS, partial binding, red-shift

Zn(II)-protoporph IX
Binding to GAPDH (Comments) (rabbit GAPDH; pH 7.4): LS, partial binding, red-shift

C=CC1=C(C)c2cc3[nH]c(cc4nc(cc5[nH]c(cc1n2)c(C)c5CCC(=O)O)C(CCC(=O)O)=C4C)c(C)c3C=C [Protoporph IX, Protoporphyrin IX]
Binding to GAPDH (Comments) (rabbit GAPDH; [11]): No binding

c1c[nH]cn1 [imidazole]
binding to ferric rGAPDH-heme (spectral shift) (Ferric rGAPDH-heme): did not bind | binding to ferric rGAPDH-heme / displacement of distal ligand (as summarised) (Ferric rGAPDH-heme): unable to bind

Fe(III)-deuteroporph IX
Binding to GAPDH (Comments) (rabbit GAPDH; pH 7.4): LS, red-shift

C=Cc1c(C)c2cc3[nH]c(cc4nc(cc5nc(cc1[nH]2)C(C)=C5CCC(=O)[O-])C(CCC(=O)[O-])=C4C)c(C)c3C=C.[Co+2] [Co(III)-protoporph IX, Co(III)-protoporphyrin IX]
Binding to GAPDH (Comments) (rabbit GAPDH; [11]): LS, red-shift | Binding to GAPDH (Comments) (rabbit GAPDH; pH 7.4 (Tris, 100 mM, 10% glycerol), room temperature, listed as Co(III)-protoporphyrin IX): bound

GAPDH-heme: pre-formed complex of rabbit GAPDH with heme
midpoint potential, reductive titration [10]: −153 ± 4 mV
